Results collected from several papers.
Target: Delta-type opioid receptor (OPRD1, Homo sapiens, UniProt P41143)

| SMILES | read-out | method | notes | Ki [nM] |
| --- | --- | --- | --- | --- |
| CCCC[C@@H](NC(=O)[C@@H](N)Cc1ccc(O)cc1)C(=O)NCC(=O)N[C@@H](Cc1ccc(F)cc1)C(=O)N(C)CCC[C@@]1(c2ccc(F)cc2)OCc2cc(C#N)ccc21 | cell-free assay | – | – | 1.4 |
| Cc1cc(O)cc(C)c1C[C@H](N)C(=O)N1Cc2ccccc2C[C@H]1C(=O)NCC(=O)NCc1ccc([N+](=O)[O-])cc1 | ligand displacement | radioligand | cell membranes | 0.39 |
| Cc1cc(/N=N/C(=O)NCC2(N(C)C)CCCCC2)ccc1F | cell-free assay | – | – | 30000 |
| C[C@@H](NC(=O)[C@@H](N)Cc1ccc(O)cc1)C(=O)NCC(=O)N[C@H](CC(=O)NNC(=O)C[C@H](Cc1ccccc1)NC(=O)CNC(=O)[C@@H](C)NC(=O)[C@@H](N)Cc1ccc(O)cc1)Cc1ccccc1 | ligand displacement | radioligand | – | 0.72 |
| C[C@@H](NC(=O)[C@@H](N)Cc1ccc(O)cc1)C(=O)NCC(=O)N[C@@H](Cc1ccc(Cl)cc1)C(=O)N(C)CCC[C@@]1(c2ccc(F)cc2)OCc2cc(C#N)ccc21 | cell-free assay | – | – | 1.6 |
| CCCCC/C=C\C/C=C\C/C=C\C/C=C\CCCC(=O)O | ligand displacement | radioligand | cell membranes | 4800 |
| CN(C)C1(CNC(=O)/N=N/c2ccc(F)cc2)CCCCC1 | cell-free assay | – | – | 12000 |
| CCCC[C@@H](NC(=O)[C@@H](N)Cc1c(C)cc(O)cc1C)C(=O)NCC(=O)N[C@@H](Cc1ccc(F)cc1)C(=O)N(C)CCC[C@@]1(c2ccc(F)cc2)OCc2cc(C#N)ccc21 | cell-free assay | – | – | 0.8 |
| COc1ccsc1CNCC[C@@]1(c2ccccn2)CCOC2(CCCC2)C1 | cell-free assay | – | – | 1400 |
| Cc1cc(O)cc(C)c1C[C@H](N)C(=O)N1Cc2ccccc2C[C@H]1C(=O)NCC(=O)NCc1ccc(Cl)cc1 | ligand displacement | radioligand | cell membranes | 0.26 |
| C[N+]1(C)CCC(=C(c2ccccc2)c2ccccc2)CC1 | cell-free assay | – | – | 14000 |
| Cc1cc(O)cc(C)c1C[C@H](N)C(=O)N1Cc2ccccc2C[C@H]1C(=O)NCC(=O)NC(c1ccccc1)c1ccccc1 | ligand displacement | radioligand | cell membranes | 0.94 |
| CC(=O)Nc1ccccc1-c1cnc2c(c1)C[C@@]1(OCCCc3ccccc3)[C@H]3Cc4ccc(O)c5c4[C@@]1(CCN3CC1CC1)[C@H]2O5 | ligand displacement | radioligand | cell membranes | > 3330 |
